Rows were chosen to be rich in hits. Some 1.2% of all compounds tested hit in one or more screens of this group.
proCasp3 act = activators of human procaspase-3 D3A mutant, primary screen, biochemical, absorbance, PC-3 D3A mutant, single concentration; Caspase-3 (Homo sapiens), P42574; recombinant procaspase-3 D3A, Ac-DEVD-pNA absorbance 405 nm; activation, % at 8.5 µM; actives 0.11% (n = 330,000); AID 463141, 2010;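 active = activation above the mean of all tested compounds plus 3 SD, cut at about 21% in these data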;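 note: 0% = DMSO alone and 100% = DMSO wells spiked with extra 5 µM PC-3 D3A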
Target sequence (P42574 whole entry D9A/D28A/D175A): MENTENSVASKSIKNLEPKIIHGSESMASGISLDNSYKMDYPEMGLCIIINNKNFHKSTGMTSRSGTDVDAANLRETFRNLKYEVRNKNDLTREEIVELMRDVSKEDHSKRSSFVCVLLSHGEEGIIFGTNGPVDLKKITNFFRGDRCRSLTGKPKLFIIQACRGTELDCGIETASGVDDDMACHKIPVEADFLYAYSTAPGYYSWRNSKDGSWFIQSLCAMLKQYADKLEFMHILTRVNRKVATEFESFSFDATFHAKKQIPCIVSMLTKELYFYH
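Test system: Procaspase-3 D3A mutant, all three cleavage aspartates alanine | Dosing: Single dose, 8.5 µM nominal compound, 0.8% DMSO | Schedule: 1 h preincubation, 2 h reaction | Technique: 405 nm absorbance of p-nitroaniline, reads at 0 and 120 min | Repeats: One well per compound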
proCasp7 act = procaspase-7 activators, primary screen, counter-screen for procaspase-3 activator project, biochemical, absorbance, HTS, human. AID 463210, 2010. Caspase-7 (Homo sapiens), P55210. recombinant procaspase-7, Ac-DEVD-pNA absorbance 405 nm; D23A/D198A/D206A triple mutant, cannot self-cleave; scale: DMSO 0, 5 µM enzyme 100. activation, % at 8.5 µM. actives 0.093% (n = 330,000);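 active = percent activation above the screen-wide mean plus 3 SD, cut at about 25% in these data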
Target sequence (P55210 whole entry D23A/D198A/D206A): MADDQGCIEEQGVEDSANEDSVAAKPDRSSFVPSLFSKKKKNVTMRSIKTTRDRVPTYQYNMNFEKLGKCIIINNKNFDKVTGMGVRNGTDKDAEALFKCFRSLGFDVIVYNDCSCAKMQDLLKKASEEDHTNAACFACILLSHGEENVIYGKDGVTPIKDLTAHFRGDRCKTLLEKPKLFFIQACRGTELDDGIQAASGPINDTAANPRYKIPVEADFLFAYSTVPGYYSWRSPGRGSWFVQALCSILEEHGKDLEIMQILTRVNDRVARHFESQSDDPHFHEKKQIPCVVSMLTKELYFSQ
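Test system: Procaspase-7 triple mutant (PC-7 D3A). Also added: Ac-DEVD-pNA substrate, 400 µM as added. Schedule: 1 h enzyme–compound preincubation and 2 h substrate reaction, both 25 °C. Signal: p-Nitroaniline absorbance at 405 nm, read at 0 and 120 min. Control set: low DMSO alone, high DMSO plus 5 µM PC-7.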
MsrA inhibitor = bovine MsrA enzyme inhibitors, primary screen, biochemical, absorbance, HTS. actives 0.75% (n = 360,000). inhibition, % at 15.5 µM. purified bovine MsrA, absorbance read-out;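 note: 0% = vehicle wells with enzyme and 100% = reference inhibitor wells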
bovine MsrA act = bovine MsrA enzyme activators, primary screen, biochemical, absorbance, HTS; activation, % at 10.6 µM; purified bovine MsrA, absorbance read-out; actives 0.3% (n = 360,000); AID 602163, 2012; Methionine sulfoxide reductase A (Bos taurus); in the data active = activation above about 7.5%;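 note: 0% = vehicle and 100% = reference activator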
MsrA conf = bovine MsrA inhibitors, retest, confirmation, biochemical, absorbance, HTS. purified bovine MsrA, absorbance read-out. shares compounds with MsrA inhibitor. actives 41% (n = 2,300). inhibition, % at 15.5 µM. AID 651822, 2012;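 note: coupled to thioredoxin reductase with NADPH and selenocystamine and DMSO as substrate; 0% = vehicle only and 100% = full effect of reference inhibitor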
An asterisk follows results filed as active; . = not tested or not shown. Cut-off read from the data, not from the text of the source, unless noted: active = inhibition above about 4.5%; inactive = the rest.

SMILES	proCasp3 act	proCasp7 act	MsrA inhibitor	bovine MsrA act	MsrA conf
COc1ccc(-c2cc(C(F)(F)F)nc(SCC(=O)NCc3cnn(C)c3C)n2)cc1OC	-6.6	4.4	2.2	-5.3	.
COc1cc(/C=N/N=C(\N)c2nonc2N)ccc1O	1.4	-1.2	5.5*	-5.7	4.5
N=c1oc2ccc3ccccc3c2cc1-c1nc(-c2ccccc2)cs1	-16.4	-21.1	-0.4	-3.1	.
N#C/C(=N\Nc1ccccc1)C(=N)N1CCOCC1	-6.4	10.8	5.1*	-9.5	2.3
COC(=O)c1ccc2c(=O)n(CCCCCC(=O)NC3CCCCC3)c(=O)[nH]c2c1	.	.	0.3	.	.
COc1ccc(-c2ncn(CCc3ccccc3OC)c2CC(C)C)cc1	.	.	0.6	.	.
COC(=O)C1=C(C)N(C)C(=NCc2ccccc2)NC1c1ccccc1C(F)(F)F (stereo not given)	.	.	-0.2	.	.
CC(C)NC(=O)/C(C#N)=C/c1ccc2c(c1)OCCO2	6.8	-1.1	6.3*	-8.6	4.1
Cc1cc(O)cc(=O)n1-c1cccc([N+](=O)[O-])c1	.	.	0.1	.	.
CCN1C(=O)C(O)(CC(=O)/C=C/C=C/c2ccccc2)c2ccccc21 (stereo not given)	-10.3	-12.2	5.8*	-5.0	4.0
Cc1c(NC(=O)C(C)OC(=O)/C=C/c2ccccc2)c(=O)n(-c2ccccc2)n1C (stereo not given)	-4.6	4.3	-0.1	-2.2	.
N/C(=N\N=C\c1ccc(O)c(O)c1)c1nonc1N	1.2	4.0	3.9	-2.5	.
COCCCNc1nc2nonc2nc1N1CCN2CCCC2C1 (stereo not given)	-6.8	5.1	4.8*	-6.2	3.4
O=[N+]([O-])c1cc(S(=O)(=O)Nc2ccccc2)ccc1Nc1ccccc1	.	.	5.7*	-4.8	3.8
Cc1cc(C)c[n+](-c2[nH]c(=O)sc2/C=N/N=C(\[O-])c2cccnc2)c1	3.2	1.9	5.6*	-10.1	4.5
CCCOc1ccc(N2C(=O)CC(SCC(N)C(=O)OCC)C2=O)cc1 (stereo not given)	-11.2	-0.8	-1.4	0.1	.
Cc1cccc(NC(=O)/C(C#N)=C\c2cc(C)n(-c3ccc(C(=O)O)cc3)c2C)c1	3.8	-4.8	4.7*	-4.1	4.2
O=C(NCCc1ccccc1Cl)[C@@H]1CCCN1C(=O)[C@@H](NC(=O)N1CCOCC1)C1CCCCC1	.	.	2.1	.	.
C[C@H](CO)N1C[C@H](C)[C@@H](CN(C)C(=O)Nc2cccc(F)c2)OCc2cn(nn2)CCCC1=O	.	.	-0.4	.	.
CN1c2ccccc2C(O)=C(C(=S)Nc2ccccc2)S1(=O)=O	-5.7	-20.0	5.3*	-21.4	6.1*
COC(=O)c1cc2c(c3c4cc(F)ccc4n(S(=O)(=O)c4ccc(C)cc4)c13)C(=O)N(Cc1ccc(N(C)C)cc1)C2	.	.	0.2	.	.
CCN1CCN(c2nc3ccccc3nc2NS(=O)(=O)c2ccc(NC(C)=O)cc2)CC1	7.2	-9.6	4.7*	-11.9	2.2
O=C(CCCN=C1NS(=O)(=O)c2ccccc21)OCc1ccc(F)cc1	9.7	1.2	1.1	-4.9	.
Clc1ccc(-c2ccn[nH]2)cc1	10.0	2.7	0.8	-3.4	.
O=C(N[C@H](C(=O)N1CCC[C@H]1C(=O)NCCc1ccccc1Cl)c1ccccc1)c1cccs1	.	.	-0.6	.	.
SMILES	proCasp3 act	proCasp7 act	MsrA inhibitor	bovine MsrA act	MsrA conf
O=C1OC(c2ccccc2)=N/C1=C\C=C\c1ccco1	2.0	-3.2	4.9*	-7.4	2.0
COc1ccc(Nc2nc3ccc(C)cn3c(=O)c2/C=N/O)cc1	-0.9	-2.6	5.0*	-1.2	0.3
C[C@H](O)[C@@H]1C(=O)N2CCc3c([nH]c4cccc(-c5ccccc5)c34)[C@@H]2C[C@@H]1N(C)C(=O)Nc1ccccc1	.	.	0.3	.	.
COc1ccccc1NC(=O)Nc1ccc2c(c1)OCCO2	-1.3	5.0	1.0	-4.7	.
O=C(CN1CCOCC1)Nc1cccc(Br)c1	-5.1	-7.1	-0.6	-3.1	.
COCCn1c(SCC(N)=O)nc2c(c1=O)SC(C)C2 (stereo not given)	3.7	1.5	4.7*	-2.0	1.8
COCCCNC(=O)C[C@H]1C[C@@]2(C(=O)OC)C(=C[C@H](C3CCCC3)O[C@@H]2C)N(Cc2ccccc2)C1=O	.	.	0.7	.	.
NC(=O)CN1C(=O)C(O)(CC(=O)/C=C\C=C\c2ccccc2)c2ccccc21 (stereo not given)	-2.2	-2.6	5.4*	-4.1	5.0*
O=[N+]([O-])c1ccc(N=NN(CCO)CCO)cc1	2.0	-2.1	5.3*	-13.4	2.4
Cc1ccc2nc(-c3ccco3)c(Cc3ccccc3C(F)(F)F)n2c1	.	.	0.7	.	.
COC(=O)C(CCSC)NC(=O)c1cc2c(n(-c3ccc(C)cc3)c1=O)CCCC2=O (stereo not given)	-10.2	-1.7	5.5*	-9.8	0.1
Cc1ccc(NC(=S)C2=C(O)c3ccccc3N(C)S2(=O)=O)cc1	-14.9	-32.0	4.8*	-12.8	4.4
CCOC(=O)N1CCN(C(=O)C[C@H]2C[C@@]3(C(=O)OC)C(=C[C@H](COCc4ccccc4)O[C@@H]3C)N(Cc3ccc4c(c3)OCO4)C2=O)CC1	.	.	-0.6	.	.
O=C(N/N=C/c1ccc[nH]1)c1cccnc1	-9.4	-4.4	5.7*	-5.2	5.2*
COc1cc(/C=N/Nc2cc(C)nc(N)n2)ccc1O	-2.1	5.9	6.8*	0.1	5.2*
CN(C)/C=C1\N=C(c2ccc3c(c2)OCO3)OC1=O	1.8	-3.0	6.1*	-5.9	5.7*
COc1ccc(C(=O)/C=C/Nc2cc(C)on2)c(OC)c1	7.3	4.4	7.4*	-1.8	5.5*
CN1c2ccccc2C(O)=C(C(=S)Nc2ccc(F)c(Cl)c2)S1(=O)=O	-12.1	-8.5	4.9*	-9.2	4.3
O=C(N/N=C/c1ccccn1)c1c[nH]c2ccccc12	0.5	2.8	2.2	-1.5	.
COCCNC(=O)/C(C#N)=C/c1ccc(SC)cc1	2.7	-1.0	4.7*	-3.2	3.8
Cc1cccn2c(=O)c3cc(C(=O)NCCN4CCOCC4)c(=N)n(CCCN4CCOCC4)c3nc12	-8.1	-10.4	5.4*	-2.0	0.2
C=CCN=C1NC(c2ccccc2C(F)(F)F)C(C(=O)OC)=C(C)N1Cc1ccc(C(F)(F)F)cc1 (stereo not given)	.	.	-1.4	.	.
COc1ccc(-c2cc(=O)oc3cc(OCC(=O)NCC4CCC(C(=O)O)CC4)ccc23)cc1 (stereo not given)	-5.1	13.4	4.9*	3.9	2.8
N/C(=N\N=C\c1ccc([N+](=O)[O-])cc1)c1nonc1N	-5.7	2.0	1.0	-2.4	.
CN(Cc1ccccc1)C(=O)c1csc([C@H]2C[C@H](O)[C@@H](CO)O2)n1	.	.	-0.8	-1.1	.
COC(=O)C1=C(C)N(Cc2ccc(C(F)(F)F)cc2)C(=NCc2ccccc2)NC1c1ccc(C(F)(F)F)cc1 (stereo not given)	.	.	-0.6	.	.
CN(C)C(=O)N1CCN(C(=O)[C@H]2O[C@@H](n3ccc(N)nc3=O)[C@H](O)[C@@H]2O)CC1	.	.	0.6	.	.
O=NC1=C(c2c(O)[nH]c3ccccc23)CCCC1	2.9	1.3	0.7	-3.1	.

Assay outcomes as filed in PubChem.
